# “Also recorded” adds a separate entry of the source. Like-named read-outs stand apart in the source and are kept apart here.
# Legend:
# [1] = after subcutaneous injection; cited from earlier work
# [2] = cited from earlier work
# [3] = progressed, fluctuating patients; cited from earlier work
# [4] = Delivered dose and fine particle dose from the Cyclops inhaler; assay type: physicochemical; conditions: at 4 kPa; laser diffraction
# Outline: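 Residue left in the inhaler after each patient inhalation was measured by UV spectrophotometry. Delivered dose was calculated as blister dose minus inhaler residue. Fine particle dose (<5 µm) was measured by laser diffraction at 4 kPa.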
# [5] = Airway tolerability: spirometry; assay type: in vivo, human
# Outline: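 Eight patients with Parkinson's disease (not off) inhaled dry-powder levodopa by mouth: 30 mg, then 60 mg (2 × 30 mg). At a third visit they took their regular oral levodopa/decarboxylase inhibitor. Visits were ≥7 days apart, in the morning, ≥7.5 h after the last home dose, with no food for 60 min either side. Spirometry (pneumotachograph, ATS/ERS) was done before and ±35 and 100 min after dosing. FEV1 drop >10% from baseline was deemed relevant. Cough and dyspnoea were queried each session (Borg scale).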
# [6] = Plasma levodopa pharmacokinetics after inhaled; assay type: in vivo, human; conditions: for AUC: inhaled or intranasal
# Outline: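 Eight Parkinson's patients, not in the off state, got single morning doses at least 7.5 h after their last home dose, fasting 60 min before to 60 min after. Oral doses were 100/25–250/62.5 mg with decarboxylase inhibitor, normalised to 100 mg. Plasma had glutathione added and was stored at −80°C, then assayed by LC-MS/MS (LOQ 1.0 nmol/l). Half-life came from Cmax and the last concentration.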
Structure (SMILES),lag time to onset of effect [1] [min],plasma levodopa concentration ([2]; 10 min after 100 mg oral levodopa in the fasted state),absolute bioavailability ([2]; oral immediate-release levodopa combined with a decarboxylase inhibitor),absolute bioavailability ([2]; oral immediate-release levodopa),increase in levodopa effect compartment concentration giving maximum effect on finger tapping [3] [ng/mL],fine particle dose (<5 µm) [4],"change in lung-function parameters (FEV1, FVC, MEF50) ([5]; after inhalation of 30 mg or 60 mg levodopa, spirometry ±35 and 100 min after administration)","tolerability ([5]; after inhalation, 30 and 60 mg)","change in lung-function parameters (FEV1, FVC, MEF50) ([5]; after oral administration of levodopa)",patients experiencing cough or dyspnoea ([5]; during or after inhalation),"AUC ([6]; human, plasma, 30 mg) [ng·h/mL]","AUC ([6]; human, plasma, 60 mg) [ng·h/mL]","half-life ([6]; human, plasma, po, mean elimination half-life time, oral administration of levodopa plus decarboxylase inhibitor) [h]","elimination half-life ([6]; inhaled levodopa, both doses, range and mean) [h]",time by which inhaled levodopa is absorbed faster in the blood plasma than oral ([6]; inhaled vs oral),relative bioavailability of inhaled levodopa in comparison with oral levodopa ([6]; inhaled without carboxylase inhibitor vs oral with carboxylase inhibitor) [%],mean elimination half-life time ([6]; oral administration of levodopa plus decarboxylase inhibitor) [h]
CN1CCc2cccc3c2[C@H]1Cc1ccc(O)c(O)c1-3 [apomorphine],> 20,,,,,,,,,,,,,,,,
"N[C@@H](Cc1ccc(O)c(O)c1)C(=O)O [levodopa, Levodopa]",,around 150 ng/ml,approximately 85%,40–60%,200 to 400,45 % of the delivered dose,No significant change; also recorded: none of the patients,well tolerated,No significant change,none of the patients,9.69,9.58,1.13 ± 0.343,0.967,up to 85 min,53,1.13

# Reference: paper PMC6589987 (Therapeutic Advances in Chronic Disease, 2019)
